Source: ChEMBL document CHEMBL3580532, “Deconins A-E: Cuparenic and Mevalonic or Propionic Acid Conjugates from the Basidiomycete Deconica sp. 471” (J Nat Prod, 2015)
Values after ≈ are worked out from the molar mass of the structure shown. Active and inactive are the calls of the source. The rule behind the calls is not given here.

How the values were obtained:
[1] = test system: Schizosaccharomyces pombe; test: Antimicrobial activity against Schizosaccharomyces pombe DSM70572 assessed as inhibition of microbial growth incubated for 24 to 48 hrs by serial dilution assay; assay type: functional, organism-based
In short: (§1)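 Broth serial dilution in MYC medium (1.0% phytone peptone, 1.0% glucose, 50 mM HEPES, pH 7.0). Compound stock (1 mg/mL in MeOH) was dried in the first row, then the yeast was added as a 1:100 inoculum:medium mix. Twofold serial dilutions covered 66.7 to 0.1 μg/mL. Plates were shaken at 600 rpm, 30 °C, for 24–48 h. MIC was the lowest concentration with no visible growth. Blank wells served as negative controls.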

Candida albicans [2] = test: Antimicrobial activity against Candida albicans DSM1665 assessed as inhibition of microbial growth incubated for 24 to 48 hrs by serial dilution assay; assay type: functional, organism-based; in short: as §1
Wickerhamomyces anomalus [3] = test: Antimicrobial activity against Pichia anomala DSM6766 assessed as inhibition of microbial growth incubated for 24 to 48 hrs by serial dilution assay; assay type: functional, organism-based; in short: as §1
Mucor hiemalis [4] = test: Antimicrobial activity against Mucor hiemalis DSM2656 […] assessed as inhibition of microbial growth incubated for 24 to 48 hrs by serial dilution assay; assay type: functional
In short: (§2)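 Yeasts and fungi were tested by serial dilution in MYC medium (1.0% phytone peptone, 1.0% glucose, 50 mM HEPES, pH 7.0). Compound from a 1 mg/mL MeOH stock was dried in row A, then inoculum at 1:100 in medium was added and diluted 1:1 down the plate (66.7 to 0.1 μg/mL). Incubation was 30 °C, 600 rpm shaking, 24−48 h. MIC is the lowest concentration with no visible growth.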

[5] = test system: Chromobacterium violaceum; test: Antimicrobial activity against Chromobacterium violaceum DSM30191 assessed as inhibition of microbial growth up to 67 ug/ml incubated for 24 to 48 hrs by serial dilution assay; assay type: functional, organism-based
In short: (§3)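 Broth microdilution in EBS medium (peptone, glucose, meat and yeast extract, 50 mM HEPES, pH 7.0). A 1 mg/mL MeOH stock was dried in the first row, then pathogen diluted 1:100 in medium was added and serially diluted 1:1 (66.7 to 0.1 μg/mL tested). Plates were shaken at 600 rpm, 30 °C, for 24−48 h. MIC is the lowest concentration preventing visible growth; blank wells served as negative control.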

Escherichia coli [6] = test: Antimicrobial activity against Escherichia coli DSM1116 assessed as inhibition of microbial growth up to 67 ug/ml incubated for 24 to 48 hrs by serial dilution assay; assay type: functional, organism-based; in short: as §3
[7] = test system: Schizosaccharomyces pombe; test: Antimicrobial activity against Schizosaccharomyces pombe DSM70572 assessed as inhibition of microbial growth up to 67 ug/ml incubated for 24 to 48 hrs by serial dilution assay; assay type: functional, organism-based; in short: as §2
Candida albicans [8] = test: Antimicrobial activity against Candida albicans DSM1665 assessed as inhibition of microbial growth up to 67 ug/ml incubated for 24 to 48 hrs by serial dilution assay; assay type: functional, organism-based; in short: as §2
Wickerhamomyces anomalus [9] = test: Antimicrobial activity against Pichia anomala DSM6766 assessed as inhibition of microbial growth up to 67 ug/ml incubated for 24 to 48 hrs by serial dilution assay; assay type: functional, organism-based; in short: as §2
Mucor hiemalis [10] = test: Antimicrobial activity against Mucor hiemalis DSM2656 […] assessed as inhibition of microbial growth up to 67 ug/ml incubated for 24 to 48 hrs by serial dilution assay; assay type: functional, organism-based; in short: as §2
L929 = test: Cytotoxicity against mouse L929 cells incubated for 5 days by MTT assay; assay type: cell-based; settings: L929, 120 h
In short: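 L929 mouse fibroblasts were grown in EBM-2 with 10% FBS at 37 °C under 10% CO₂. Serial dilutions from a 1 mg/mL MeOH stock were added to cell suspension (50 000/mL) and incubated 5 days. Read-out was MTT with absorbance at 590 nm. IC₅₀ (50% growth inhibition versus control) was taken from dose−response curves; methanol was the negative control.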

Staphylococcus aureus [11] = test: Antimicrobial activity against Staphylococcus aureus DSM346 assessed as inhibition of microbial growth incubated for 24 to 48 hrs by serial dilution assay; assay type: functional; in short: as §3
Bacillus subtilis [12] = test: Antimicrobial activity against Bacillus subtilis DSM10 assessed as inhibition of microbial growth up to 67 ug/ml incubated for 24 to 48 hrs by serial dilution assay; assay type: functional, organism-based; in short: as §3
Micrococcus luteus [13] = test: Antimicrobial activity against Micrococcus luteus DSM1790 assessed as inhibition of microbial growth up to 67 ug/ml incubated for 24 to 48 hrs by serial dilution assay; assay type: functional, organism-based; in short: as §3
Pseudomonas aeruginosa [14] = test: Antimicrobial activity against Pseudomonas aeruginosa DSM50071 assessed as inhibition of microbial growth up to 67 ug/ml incubated for 24 to 48 hrs by serial dilution assay; assay type: functional, organism-based; in short: as §3
Staphylococcus aureus [15] = test: Antimicrobial activity against Staphylococcus aureus DSM346 assessed as inhibition of microbial growth up to 67 ug/ml incubated for 24 to 48 hrs by serial dilution assay; assay type: functional, organism-based; in short: as §3
Pseudomonas aeruginosa [16] = test: Antimicrobial activity against Pseudomonas aeruginosa DSM50071 assessed as inhibition of microbial growth incubated for 24 to 48 hrs by serial dilution assay; assay type: functional, organism-based
In short: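 Broth serial dilution in EBS medium (0.5% peptone, 0.5% glucose, 0.1% meat extract, 0.1% yeast extract, 50 mM HEPES, pH 7.0). Compound stock (1 mg/mL in MeOH) was dried in the first row, then the bacterium was added as a 1:100 inoculum:medium mix. Twofold dilutions covered 66.7 to 0.1 μg/mL. Plates were shaken at 600 rpm, 30 °C, for 24–48 h. MIC was the lowest concentration with no visible growth.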

Bacillus subtilis [17] = test: Antimicrobial activity against Bacillus subtilis DSM10 assessed as inhibition of microbial growth incubated for 24 to 48 hrs by serial dilution assay; assay type: functional; in short: as §3
Micrococcus luteus [18] = test: Antimicrobial activity against Micrococcus luteus DSM1790 assessed as inhibition of microbial growth incubated for 24 to 48 hrs by serial dilution assay; assay type: functional; in short: as §3
[19] = test system: Chromobacterium violaceum; test: Antimicrobial activity against Chromobacterium violaceum DSM30191 assessed as inhibition of microbial growth incubated for 24 to 48 hrs by serial dilution assay; assay type: functional; in short: as §3
Escherichia coli [20] = test: Antimicrobial activity against Escherichia coli DSM1116 assessed as inhibition of microbial growth incubated for 24 to 48 hrs by serial dilution assay; assay type: functional; in short: as §3

| Molecule | MIC (Mucor hiemalis [4]) | inhibition [5] | inhibition (Escherichia coli [6]) | inhibition [7] | inhibition (Candida albicans [8]) | inhibition (Wickerhamomyces anomalus [9]) | inhibition (Mucor hiemalis [10]) | IC50 (L929) | MIC (Staphylococcus aureus [11]) | inhibition (Bacillus subtilis [12]) | inhibition (Micrococcus luteus [13]) | inhibition (Pseudomonas aeruginosa [14]) | inhibition (Staphylococcus aureus [15]) | further results |
| --- | --- | --- | --- | --- | --- | --- | --- | --- | --- | --- | --- | --- | --- | --- |
| NYSTATIN | 67 µg/mL |  |  |  |  |  |  |  |  |  |  |  |  | MIC [1]: 33.3 µg/mL; MIC (Candida albicans [2]): 67 µg/mL; MIC (Wickerhamomyces anomalus [3]): 33.3 µg/mL |
| CC1(C)CC[C@@H](O)[C@]1(C)c1ccc(C(=O)OCC[C@@](C)(O)CC(=O)O)cc1 |  | inactive | inactive | inactive | inactive | inactive | inactive | 2.8 µg/mL (≈ 7.4 µM) | 67 µg/mL | inactive | inactive | inactive |  |  |
| CC1(C)CC(=O)C[C@]1(C)c1ccc(C(=O)OCC[C@@](C)(O)CC(=O)O)cc1 |  | inactive | inactive | inactive | inactive | inactive | inactive | > 10 µg/mL |  | inactive | inactive | inactive | inactive |  |
| GENTAMICIN |  |  |  |  |  |  |  |  |  |  |  |  |  | MIC (Pseudomonas aeruginosa [16]): 42 µg/mL |
| CC1(C)[C@@H](O)C(=O)C[C@]1(C)c1ccc(C(=O)O)cc1 |  | inactive | inactive | inactive | inactive | inactive | inactive | > 10 µg/mL |  | inactive | inactive | inactive | inactive |  |
| CC1(C)CC(=O)C[C@]1(C)C1=CC=C(C(=O)OCC[C@@](C)(O)CC(=O)O)CC1 |  | inactive | inactive | inactive | inactive | inactive | inactive | > 10 µg/mL |  | inactive | inactive | inactive | inactive |  |
| CC(O)(COC(=O)c1ccc([C@@]2(C)C[C@H](O)CC2(C)C)cc1)C(=O)O (some centres not stated) |  | inactive | inactive | inactive | inactive | inactive | inactive | > 10 µg/mL | 67 µg/mL | inactive | inactive | inactive |  |  |
| CC1(C)CCC[C@]1(C)c1ccc(C(=O)O)cc1 | 67 µg/mL | inactive | inactive | inactive | inactive | inactive |  | > 10 µg/mL |  | inactive | inactive | inactive | inactive |  |
| CC1(C)CCC[C@]1(C)c1ccc(C(=O)OCC[C@@](C)(O)CC(=O)O)cc1 | 67 µg/mL | inactive | inactive | inactive | inactive | inactive |  | > 10 µg/mL | 67 µg/mL |  | inactive | inactive |  | MIC (Bacillus subtilis [17]): 67 µg/mL |
| CN(C)[C@@H]1C(O)=C(C(N)=O)C(=O)[C@@]2(O)C(O)=C3C(=O)c4c(O)cccc4[C@@](C)(O)[C@H]3[C@H](O)[C@@H]12.Cl [OXYTETRACYCLINE HYDROCHLORIDE] |  |  |  |  |  |  |  |  | 0.21 µg/mL |  |  |  |  | MIC (Bacillus subtilis [17]): 0.83 µg/mL; MIC (Micrococcus luteus [18]): 0.42 µg/mL; MIC [19]: 0.83 µg/mL; MIC (Escherichia coli [20]): 0.83 µg/mL |
